Measured values published in ChEMBL document CHEMBL1821557, “Novel aryloxy azolyl chalcones with potent activity against Mycobacterium tuberculosis H37Rv” (Eur J Med Chem, 2011).
Values after ≈ are worked out from the molar mass of the structure shown.

Legend:
[1] = system: Mycobacterium tuberculosis; experiment: Antitubercular activity against Mycobacterium tuberculosis H37Rv after 4 weeks by agar proportion method; assay type: functional; conditions: 672 h
Procedure, shortened: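 Agar proportion method on Middlebrook 7H10 agar slants with OADC; compounds in DMSO added at 0.1 mL per 1.9 mL medium. Inoculum was H37Rv grown on L–J medium and suspended in saline with 0.05% Tween-80, ~10^5 bacilli per tube. Incubated 37 °C for 4 weeks; MIC is the lowest concentration with no visible growth.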

[2] = system: Mycobacterium tuberculosis; experiment: Antitubercular activity against Mycobacterium tuberculosis H37Rv infected in Swiss mouse infected assessed as mouse survival at 100 mg/kg/day, po for 28 days measured on day 40 post infection; assay type: functional
Procedure, shortened: (§1)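 Outbred Swiss mice infected i.v. with H37Rv at 10^7 CFU/mouse, in groups of 6–8. Daily oral dosing for 28 days: test compounds at 100 mg/kg in peanut oil, or isoniazid at 25 mg/kg. Percent survivors and mean survival time were recorded on day 30 and day 40.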

[3] = system: Mycobacterium tuberculosis; experiment: Ex-vivo antitubercular activity against Mycobacterium tuberculosis H37Rv infected in mouse BMDM cells assessed as reduction in intracellular bacterial level after 4 days at 5 times MIC; assay type: functional; set-up: scale not given: the % may be the effect or the level left
[4] = Cytotoxicity against mouse BMDM cells assessed as growth inhibition at 10 times MIC after 24 hrs by MTS assay; assay type: cell-based
Procedure, shortened: (§2)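 Vero cells or mouse bone-marrow-derived macrophages plated at 20,000 cells/well and allowed to adhere overnight (37 °C, 5% CO2). Compounds added at several concentrations for 24 h, then MTS for 2 h, with OD read at 490 nm. IC50 is the concentration giving 50% viability loss; a compound counts as toxic if IC50 ≤10× MIC.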

[5] = system: Mycobacterium tuberculosis; experiment: Antitubercular activity against Mycobacterium tuberculosis H37Rv infected in Swiss mouse assessed as inhibition of viable bacterial counts in lungs at 100 mg/kg, po for 28 days measured on day 30 post infection; assay type: functional
[6] = system: Mycobacterium tuberculosis; experiment: Antitubercular activity against Mycobacterium tuberculosis H37Rv infected in Swiss mouse infected assessed as mean survival time of mouse survival at 100 mg/kg/day, po for 28 days measured on day 40 post infection; assay type: functional; procedure, shortened: as §1
Vero = experiment: (§3) Cytotoxicity against african green monkey Vero cells assessed as growth inhibition at 10 times MIC after 24 hrs by MTS assay; assay type: cell-based; conditions: chlorocebus sabaeus, vero, 24 h; procedure, shortened: as §2
[7] = system: Mycobacterium tuberculosis; experiment: Antitubercular activity against Mycobacterium tuberculosis H37Rv infected in Swiss mouse infected assessed as mouse survival at 100 mg/kg/day, po for 28 days measured on day 30 post infection; assay type: functional; procedure, shortened: as §1
[8] = system: Mycobacterium tuberculosis; experiment: Antitubercular activity against Mycobacterium tuberculosis H37Rv infected in Swiss mouse infected assessed as mean survival time of mouse at 100 mg/kg/day, po for 28 days measured on day 30 post infection; assay type: functional; procedure, shortened: as §1
[9] = as §3; assay type: cell-based; conditions: chlorocebus sabaeus, Vero cells; read-out: GI; procedure, shortened: as §2
[10] = system: Mycobacterium tuberculosis; experiment: Antitubercular activity against Mycobacterium tuberculosis H37Rv infected in Swiss mouse assessed as inhibition of viable bacterial counts in lungs at 25 mg/kg, po for 28 days measured on day 30 post infection; assay type: functional
Procedure, shortened: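 Outbred Swiss mice infected i.v. with H37Rv at 10^7 CFU/mouse, in groups of 6–8. Test compounds were given orally at 100 mg/kg daily for 28 days in peanut oil; isoniazid at 25 mg/kg for 28 days. On day 30, serial dilutions of lung homogenate were plated on 7H11 agar and colonies counted after 3–4 weeks at 37 °C. Result is % inhibition of lung CFU versus untreated controls.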

[11] = system: Mycobacterium tuberculosis; experiment: Antitubercular activity against Mycobacterium tuberculosis H37Rv infected in Swiss mouse infected assessed as mouse survival at 25 mg/kg/day, po for 28 days measured on day 40 post infection; assay type: functional; procedure, shortened: as §1
[12] = system: Mycobacterium tuberculosis; experiment: Antitubercular activity against Mycobacterium tuberculosis H37Rv infected in Swiss mouse infected assessed as mean survival time of mouse at 25 mg/kg/day, po for 28 days measured on day 30 post infection; assay type: functional; procedure, shortened: as §1
Mus musculus = experiment: Antitubercular activity against Mycobacterium tuberculosis H37Rv infected in Swiss mouse infected assessed as mouse survival at 25 mg/kg/day, po for 28 days measured on day 30 post infection; assay type: functional; procedure, shortened: as §1

## O=C(/C=C/c1ccc(Oc2ccc(C(F)(F)F)cc2[N+](=O)[O-])cc1)c1ccc(-n2ccnc2)cc1
[1]
  MIC: 12.5 µg/mL (≈ 26.1 µM)

## O=C(/C=C/c1ccc(OCc2ccc(Cl)cc2Cl)cc1)c1ccc(-n2ccnc2)cc1
[2]
  survival at 100 mg/kg/day: 83%
[3]
  Activity: 99%
[4]
  Activity: Non-toxic
[5]
  inhibition in vivo at 100 mg/kg: 13%
[1]
  MIC: 3.12 µg/mL (≈ 6.94 µM)
[6]
  MST: 38.5 days
Vero
  Activity: Non-toxic
[7]
  survival at 100 mg/kg/day: 100%
[8]
  MST: 30 days

## O=C(/C=C/c1ccc(OCc2cc(Cl)ccc2Cl)cc1)c1ccc(-n2ccnc2)cc1
[1]
  MIC: 12.5 µg/mL (≈ 27.8 µM)

## O=C(/C=C/c1ccc(OCc2cccc(Cl)c2)cc1)c1ccc(-n2ccnc2)cc1
[1]
  MIC: 3.12 µg/mL (≈ 7.52 µM)
[9]
  inhibition at 24 h, 10 times MIC: 50%

## O=C(/C=C/c1ccc(-n2ccnc2)cc1)c1ccc(OCc2cc(F)ccc2F)cc1
[3]
  Activity: <50%
[4]
  Activity: Non-toxic
[1]
  MIC: 3.12 µg/mL (≈ 7.49 µM)
Vero
  Activity: Non-toxic

## NNC(=O)c1ccncc1 [ISONIAZID]
[10]
  inhibition in vivo at 25 mg/kg: 100%
[11]
  survival at 25 mg/kg/day: 100%
[4]
  Activity: Non-toxic
[1]
  MIC: 0.025 µg/mL (≈ 0.182 µM)
[12]
  MST: 30 days
Mus musculus
  survival at 25 mg/kg/day: 100%
Vero
  Activity: Non-toxic

## O=C(/C=C/c1ccc(-n2ccnc2)cc1)c1ccc(OCc2ccc(F)cc2F)cc1
[2]
  survival at 100 mg/kg/day: 100%
[3]
  Activity: 71%
[4]
  Activity: Non-toxic
[5]
  inhibition in vivo at 100 mg/kg: 40%
[1]
  MIC: 1.56 µg/mL (≈ 3.75 µM)
[6]
  MST: 40 days
Vero
  Activity: Non-toxic
[7]
  survival at 100 mg/kg/day: 100%
[8]
  MST: 30 days

## O=C(/C=C/c1ccc(-n2ccnc2)cc1)c1ccc(OCc2cc(Cl)ccc2Cl)cc1
[1]
  MIC: 3.12 µg/mL (≈ 6.94 µM)
[9]
  inhibition at 24 h, 10 times MIC: 50%

## O=C(/C=C/c1ccc(-n2cncn2)cc1)c1ccc(OCc2cc(Cl)ccc2Cl)cc1
[1]
  MIC: > 25 µg/mL

## O=C(/C=C/c1ccc(-n2cncn2)cc1)c1ccc(OCc2ccc(Cl)cc2Cl)cc1
[1]
  MIC: > 25 µg/mL

## O=C(/C=C/c1ccc(OCc2ccc(Cl)cc2Cl)cc1)c1ccc(OCc2ccc(Cl)cc2Cl)cc1
[1]
  MIC: > 25 µg/mL

## O=C(/C=C/c1ccc(-n2cncn2)cc1)c1ccc(OCc2cc(F)ccc2F)cc1
[1]
  MIC: 3.12 µg/mL (≈ 7.47 µM)
[9]
  inhibition at 24 h, 10 times MIC: 50%

## O=C(/C=C/c1ccc(-n2cncn2)cc1)c1ccc(OCc2ccc(F)cc2F)cc1
[1]
  MIC: 12.5 µg/mL (≈ 29.9 µM)

## O=C(/C=C/c1ccc(-n2ccnc2)cc1)c1ccc(-n2ccnc2)cc1
[1]
  MIC: > 25 µg/mL

## O=C(/C=C/c1ccc(OCc2ccc(F)cc2F)cc1)c1ccc(-n2cncn2)cc1
[1]
  MIC: 12.5 µg/mL (≈ 29.9 µM)

## O=C(/C=C/c1ccc(OCc2cccc(Cl)c2)cc1)c1ccc(-n2cncn2)cc1
[1]
  MIC: 12.5 µg/mL (≈ 30.1 µM)

## O=C(/C=C/c1ccc(-n2cncn2)cc1)c1ccc(Oc2ccc(C(F)(F)F)cc2[N+](=O)[O-])cc1
[1]
  MIC: 12.5 µg/mL (≈ 26 µM)

## O=C(/C=C/c1ccc(-n2cncn2)cc1)c1ccc(OCc2cccc(Cl)c2)cc1
[3]
  Activity: <50%
[4]
  Activity: Non-toxic
[1]
  MIC: 0.78 µg/mL (≈ 1.88 µM)
Vero
  Activity: Non-toxic

## O=C(/C=C/c1ccc(-n2cncn2)cc1)c1ccc(-n2cncn2)cc1
[1]
  MIC: > 25 µg/mL

## O=C(/C=C/c1ccc(-n2ccnc2)cc1)c1ccc(OCc2cccc(Cl)c2)cc1
[1]
  MIC: 6.25 µg/mL (≈ 15.1 µM)

## O=C(/C=C/c1ccccc1)c1ccc(OCc2ccc(Cl)cc2Cl)cc1
[1]
  MIC: 12.5 µg/mL (≈ 32.6 µM)

## O=C(/C=C/c1ccc(OCc2ccc(F)cc2F)cc1)c1ccc(-n2ccnc2)cc1
[3]
  Activity: <50%

## O=C(/C=C/c1ccc(-n2ccnc2)cc1)c1ccc(Oc2ccc(C(F)(F)F)cc2[N+](=O)[O-])cc1
[1]
  MIC: 12.5 µg/mL (≈ 26.1 µM)

## O=C(/C=C/c1ccc(OCc2cc(F)ccc2F)cc1)c1ccc(-n2cncn2)cc1
[1]
  MIC: > 25 µg/mL

## O=C(/C=C/c1ccc(OCc2ccc(Cl)cc2Cl)cc1)c1ccc(-n2cncn2)cc1
[1]
  MIC: 25 µg/mL (≈ 55.5 µM)

## O=C(/C=C/c1ccc(-n2ccnc2)cc1)c1ccc(OCc2ccc(Cl)cc2Cl)cc1
[3]
  Activity: <50%
[4]
  Activity: Non-toxic
[1]
  MIC: 1.56 µg/mL (≈ 3.47 µM)
Vero
  Activity: Non-toxic

## O=C(/C=C/c1ccc(OCc2cc(Cl)ccc2Cl)cc1)c1ccc(-n2cncn2)cc1
[1]
  MIC: > 25 µg/mL
